The source made the active and inactive calls. The calls are words filed in the database; no cut-off is given here.
How the values were obtained:
NCI-H358 = assay: Antiproliferative activity against human NCI-H358 cells after 72 hrs by SRB or MTT assay; type: functional, cell-based; details: NCI-H358, 72 h
Method in brief: (§1)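 Cells seeded, exposed next day to a range of concentrations for 72 h. Growth read by sulforhodamine B or MTT. IC50 from four-parameter concentration-response fit. Each concentration tested at least in triplicate, with at least 2 experiments.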

[1] = target: Receptor tyrosine-protein kinase erbB-4 (Homo sapiens) (UniProt Q15303); assay: Inhibition of recombinant ERBB4 (unknown origin) using poly (Glu, Tyr) 4:1 as substrate at 1000 nM incubated for 60 mins by ELISA relative to control
Method in brief: (§2)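 Recombinant tyrosine kinases assayed on wells precoated with poly(Glu,Tyr)4:1 (20 µg/mL). ATP 10 µmol/L in HEPES pH 7.4 buffer with MgCl2, MnCl2, Na3VO4 and DTT; compound in 1% DMSO, 1% DMSO as control. Reaction 60 min at 37 °C. Phosphotyrosine detected with PY99 and HRP anti-mouse, o-phenylenediamine, A490. Inhibition % relative to control; two experiments.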

[2] = Selectivity ratio of IC50 for human SGC7901 cells to IC50 for mouse BAF3 cells expressing TPR-MET; type: ADME, cell-based
Method in brief: (§3)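 Each cell line was seeded in 96-well plates, then exposed the next day to a range of compound concentrations for 72 h. Growth was read by SRB or MTT assay, and IC50 was fitted by a four-parameter concentration-response curve. Each concentration was run at least in triplicate, in at least 2 experiments. BaF3/TPR-Met are murine pre-B BaF3 cells transfected with TPR-MET cDNA and selected in puromycin.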

[3] = Selectivity ratio of IC50 for human Bel7404 cells to IC50 for mouse BAF3 cells expressing TPR-MET; type: ADME, cell-based
Method in brief: (§4)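 Both IC50s in each ratio come from one proliferation assay. Cells were seeded and exposed the next day to a range of concentrations for 72 h, then read by SRB or MTT. IC50s were fitted by four-parameter concentration–response, with each concentration at least in triplicate and at least 2 experiments. BaF3/TPR-Met is murine pre-B BaF3 transfected with TPR-MET and puromycin-selected.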

[4] = Selectivity ratio of IC50 for human Calu3 cells to IC50 for human MKN45 cells; type: ADME, cell-based; details: mkn-45; method in brief: as §4
[5] = Selectivity ratio of IC50 for human PANC1 cells to IC50 for mouse BAF3 cells expressing TPR-MET; type: ADME, cell-based; method in brief: as §3
[6] = Antitumor activity against human EBC1 cells xenografted in athymic nude mouse assessed as tumor growth inhibition at 12.5 mg/kg, po bid for 21 days measured twice a week during compound dosing relative to control; type: functional; details: EBC-1, po, 504 h, read-out: TGI
Method in brief: (§5)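 Nude mice bearing s.c. tumours. Cells were first grown s.c. to 700–800 mm³, then 1.5 mm³ fragments were transplanted s.c. into the right flank. Mice were randomised at 100–200 mm³ (n=6 treated, n=12 vehicle) and dosed orally twice daily for 21 days. Caliper measurement twice weekly; TV = length×width²/2. TGI taken on the final day versus vehicle; Student's t test.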

[7] = Selectivity ratio of IC50 for human AGS cells to IC50 for human EBC1 cells; type: ADME, cell-based; method in brief: as §4
NCI-H1299 = assay: Antiproliferative activity against human NCI-H1299 cells after 72 hrs by SRB or MTT assay; type: functional, cell-based; details: NCI-H1299, 72 h; method in brief: as §1
[8] = target: Fibroblast growth factor receptor 1 (Homo sapiens) (UniProt P11362); assay: Inhibition of recombinant FGFR1 (unknown origin) using poly (Glu, Tyr) 4:1 as substrate at 1000 nM incubated for 60 mins by ELISA relative to control; method in brief: as §2
MKN-45 = assay: Antitumor activity against human MKN45 cells xenografted in po dosed athymic nude mouse assessed as tumor growth inhibition administered bid for 21 days measured twice a week during compound dosing; type: functional, organism-based; method in brief: as §5
[9] = Selectivity ratio of IC50 for human 786-0 cells to IC50 for human EBC1 cells; type: ADME, cell-based; method in brief: as §4
[10] = Selectivity ratio of IC50 for human Bel7404 cells to IC50 for human EBC1 cells; type: ADME, cell-based; method in brief: as §4
[11] = target: Proto-oncogene tyrosine-protein kinase receptor Ret (Homo sapiens) (UniProt P07949); assay: Inhibition of recombinant RET (unknown origin) using poly (Glu, Tyr) 4:1 as substrate at 1000 nM incubated for 60 mins by ELISA relative to control; method in brief: as §2
[12] = Antitumor activity against human MKN45 cells xenografted in athymic nude mouse assessed as tumor growth inhibition at 25 mg/kg, po bid for 21 days measured twice a week during compound dosing relative to control; type: functional; details: MKN-45, po, 504 h, read-out: TGI; method in brief: as §5
NCI-H596 = assay: Antiproliferative activity against human NCI-H596 cells after 72 hrs by SRB or MTT assay; type: functional, cell-based; details: NCI-H596, 72 h; method in brief: as §1
[13] = Selectivity ratio of IC50 for human NCI-H292 cells to IC50 for human EBC1 cells; type: ADME, cell-based; method in brief: as §4
[14] = Selectivity ratio of IC50 for human Bel7404 cells to IC50 for human MKN45 cells; type: ADME, cell-based; method in brief: as §4
[15] = Selectivity ratio of IC50 for human SMMC7721 cells to IC50 for human MKN45 cells; type: ADME, cell-based; details: smmc-7721; method in brief: as §3
[16] = Selectivity ratio of IC50 for human NCI-H292 cells to IC50 for human MKN45 cells; type: ADME, cell-based; method in brief: as §4
NCI-H292 = assay: Antiproliferative activity against human NCI-H292 cells after 72 hrs by SRB or MTT assay; type: functional, cell-based; details: NCI-H292, 72 h; method in brief: as §1
[17] = target: Macrophage-stimulating protein receptor (Homo sapiens) (UniProt Q04912); assay: Inhibition of recombinant RON (unknown origin) using poly (Glu, Tyr) 4:1 as substrate at 1000 nM incubated for 60 mins by ELISA relative to control; method in brief: as §2
[18] = Selectivity ratio of IC50 for human BGC823 cells to IC50 for human EBC1 cells; type: ADME, cell-based; details: bgc-823; method in brief: as §4
[19] = target: TPR/MET fusion protein (Mus musculus) (UniProt P16056+F6ZDS4); assay: Inhibition of TPR-MET in mouse BAF3 cells assessed as reduction in AKT phosphorylation at Serine 473 at 10 nM after 1 hr by Western blot analysis; type: cell-based
Method in brief: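 BaF3 stably expressing TPR-MET (puromycin-selected), grown with IL-3-conditioned medium. Treated 1 h at 37 °C, lysed in SDS sample buffer. 10% SDS-PAGE and immunoblot for phospho-c-Met, phospho-ERK1/2, phospho-AKT and totals; ECL detection.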

[20] = Selectivity ratio of IC50 for human MGC803 cells to IC50 for mouse BAF3 cells expressing TPR-MET; type: ADME, cell-based; method in brief: as §4
[21] = target: Hepatocyte growth factor receptor (Homo sapiens, UniProt P08581); assay: Inhibition of c-Met in human NCI-H441 cells assessed as inhibition of HGF-induced cell migration after 24 hrs by crystal violet staining based microscopic analysis
Method in brief: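 NCI-H441 cells, 1.5×10^5 in serum-free medium, placed in upper Transwell chamber (8 µm pores; Matrigel-coated for invasion). Lower chamber serum-free medium ± HGF 100 ng/mL, with compound. After 24 h at 37 °C, non-migrated cells removed. Traversed cells stained with 0.1% crystal violet 15 min and imaged in 5 fields per filter. Three independent experiments.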

Sequence of Fibroblast growth factor receptor 1 (Homo sapiens) (P11362 22-822 limits assumed): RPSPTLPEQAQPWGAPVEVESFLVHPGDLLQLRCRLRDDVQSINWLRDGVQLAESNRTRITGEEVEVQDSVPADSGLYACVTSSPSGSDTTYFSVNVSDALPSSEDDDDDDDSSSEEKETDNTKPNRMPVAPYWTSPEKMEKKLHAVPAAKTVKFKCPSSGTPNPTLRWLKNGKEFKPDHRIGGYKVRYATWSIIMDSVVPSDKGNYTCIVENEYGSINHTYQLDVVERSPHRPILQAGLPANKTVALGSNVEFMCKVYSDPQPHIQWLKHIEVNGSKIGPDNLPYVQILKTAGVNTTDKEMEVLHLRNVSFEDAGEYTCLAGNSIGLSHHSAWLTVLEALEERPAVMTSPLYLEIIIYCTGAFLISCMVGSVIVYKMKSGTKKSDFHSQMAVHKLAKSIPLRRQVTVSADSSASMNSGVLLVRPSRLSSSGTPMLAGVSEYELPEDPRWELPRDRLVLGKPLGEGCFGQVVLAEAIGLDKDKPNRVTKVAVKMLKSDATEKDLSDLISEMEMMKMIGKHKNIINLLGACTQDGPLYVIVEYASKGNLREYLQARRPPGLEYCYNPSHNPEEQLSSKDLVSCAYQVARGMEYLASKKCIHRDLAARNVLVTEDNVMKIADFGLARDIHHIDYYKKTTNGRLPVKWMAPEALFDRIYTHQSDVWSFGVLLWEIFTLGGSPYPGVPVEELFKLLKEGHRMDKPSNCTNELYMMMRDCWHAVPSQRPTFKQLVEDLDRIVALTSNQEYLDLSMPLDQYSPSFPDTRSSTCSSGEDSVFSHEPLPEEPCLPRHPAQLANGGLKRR
Sequence of Hepatocyte growth factor receptor (P08581 whole entry): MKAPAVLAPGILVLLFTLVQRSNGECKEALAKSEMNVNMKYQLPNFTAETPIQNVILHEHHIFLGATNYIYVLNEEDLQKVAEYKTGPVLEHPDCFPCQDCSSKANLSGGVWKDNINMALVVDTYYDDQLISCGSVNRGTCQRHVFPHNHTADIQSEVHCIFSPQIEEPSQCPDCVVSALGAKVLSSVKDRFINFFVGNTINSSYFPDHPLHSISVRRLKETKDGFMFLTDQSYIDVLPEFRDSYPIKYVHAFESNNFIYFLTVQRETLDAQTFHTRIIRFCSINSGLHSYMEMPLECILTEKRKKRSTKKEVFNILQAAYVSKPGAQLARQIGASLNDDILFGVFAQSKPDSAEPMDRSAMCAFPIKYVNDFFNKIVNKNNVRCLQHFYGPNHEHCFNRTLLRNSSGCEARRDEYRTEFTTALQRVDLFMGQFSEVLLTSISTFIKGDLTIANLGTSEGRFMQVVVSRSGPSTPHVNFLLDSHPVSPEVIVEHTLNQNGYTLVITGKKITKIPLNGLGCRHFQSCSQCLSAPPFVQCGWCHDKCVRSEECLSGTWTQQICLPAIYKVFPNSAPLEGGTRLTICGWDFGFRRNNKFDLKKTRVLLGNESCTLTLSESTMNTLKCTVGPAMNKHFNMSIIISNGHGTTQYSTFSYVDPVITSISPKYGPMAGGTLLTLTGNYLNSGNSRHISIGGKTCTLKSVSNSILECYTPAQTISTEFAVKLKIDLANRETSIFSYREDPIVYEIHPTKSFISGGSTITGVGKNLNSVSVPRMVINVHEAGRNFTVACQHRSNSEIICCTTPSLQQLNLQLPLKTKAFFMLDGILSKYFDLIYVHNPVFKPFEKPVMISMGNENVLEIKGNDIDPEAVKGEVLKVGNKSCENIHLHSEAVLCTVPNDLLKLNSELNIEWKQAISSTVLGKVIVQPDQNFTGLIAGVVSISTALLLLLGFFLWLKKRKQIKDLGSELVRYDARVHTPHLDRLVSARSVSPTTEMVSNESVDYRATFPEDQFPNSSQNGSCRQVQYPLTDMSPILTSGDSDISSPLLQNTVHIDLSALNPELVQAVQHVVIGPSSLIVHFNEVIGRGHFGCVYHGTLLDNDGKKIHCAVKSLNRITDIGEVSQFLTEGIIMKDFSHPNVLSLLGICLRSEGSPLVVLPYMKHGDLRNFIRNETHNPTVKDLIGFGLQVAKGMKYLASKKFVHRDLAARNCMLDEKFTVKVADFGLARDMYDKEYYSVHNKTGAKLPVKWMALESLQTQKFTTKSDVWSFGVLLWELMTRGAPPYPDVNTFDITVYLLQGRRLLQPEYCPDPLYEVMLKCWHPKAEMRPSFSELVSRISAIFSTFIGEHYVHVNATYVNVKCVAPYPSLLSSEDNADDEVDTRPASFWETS
Sequence of Macrophage-stimulating protein receptor (Homo sapiens) (Q04912 25-304 limits assumed): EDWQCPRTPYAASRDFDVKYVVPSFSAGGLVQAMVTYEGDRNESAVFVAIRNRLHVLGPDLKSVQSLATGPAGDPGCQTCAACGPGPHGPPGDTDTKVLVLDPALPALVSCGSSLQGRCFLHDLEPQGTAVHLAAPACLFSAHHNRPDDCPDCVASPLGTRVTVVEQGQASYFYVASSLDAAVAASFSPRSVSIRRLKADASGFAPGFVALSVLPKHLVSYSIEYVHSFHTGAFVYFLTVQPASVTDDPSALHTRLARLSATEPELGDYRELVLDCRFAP
Sequence of Macrophage-stimulating protein receptor (Homo sapiens) (Q04912 310-1400 limits assumed): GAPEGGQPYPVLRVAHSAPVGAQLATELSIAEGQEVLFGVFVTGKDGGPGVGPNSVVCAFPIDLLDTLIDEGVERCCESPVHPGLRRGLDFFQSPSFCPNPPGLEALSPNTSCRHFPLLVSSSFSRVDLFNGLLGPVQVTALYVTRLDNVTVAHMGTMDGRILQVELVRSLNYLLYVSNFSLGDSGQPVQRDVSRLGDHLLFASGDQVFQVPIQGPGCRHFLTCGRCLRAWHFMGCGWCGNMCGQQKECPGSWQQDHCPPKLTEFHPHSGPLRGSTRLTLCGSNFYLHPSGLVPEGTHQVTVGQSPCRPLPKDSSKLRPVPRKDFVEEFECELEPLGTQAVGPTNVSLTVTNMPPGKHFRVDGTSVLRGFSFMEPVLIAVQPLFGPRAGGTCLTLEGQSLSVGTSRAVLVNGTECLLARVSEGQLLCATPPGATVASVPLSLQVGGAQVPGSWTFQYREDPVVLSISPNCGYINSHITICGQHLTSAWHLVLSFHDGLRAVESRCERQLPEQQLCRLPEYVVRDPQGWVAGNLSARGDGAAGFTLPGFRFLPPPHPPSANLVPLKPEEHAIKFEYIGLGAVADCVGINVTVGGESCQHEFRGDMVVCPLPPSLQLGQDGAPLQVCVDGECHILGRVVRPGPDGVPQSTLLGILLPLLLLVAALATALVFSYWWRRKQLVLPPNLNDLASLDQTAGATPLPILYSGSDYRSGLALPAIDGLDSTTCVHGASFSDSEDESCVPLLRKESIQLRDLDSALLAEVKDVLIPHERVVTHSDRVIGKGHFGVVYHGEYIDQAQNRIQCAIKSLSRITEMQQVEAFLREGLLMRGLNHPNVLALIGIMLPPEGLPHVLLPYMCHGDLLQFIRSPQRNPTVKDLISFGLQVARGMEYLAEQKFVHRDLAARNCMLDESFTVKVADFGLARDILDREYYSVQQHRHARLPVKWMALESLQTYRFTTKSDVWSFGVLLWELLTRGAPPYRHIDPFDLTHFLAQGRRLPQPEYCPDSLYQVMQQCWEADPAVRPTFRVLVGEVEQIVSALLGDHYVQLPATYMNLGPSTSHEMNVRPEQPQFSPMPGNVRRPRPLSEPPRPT
Sequence of Proto-oncogene tyrosine-protein kinase receptor Ret (Homo sapiens) (P07949 whole entry): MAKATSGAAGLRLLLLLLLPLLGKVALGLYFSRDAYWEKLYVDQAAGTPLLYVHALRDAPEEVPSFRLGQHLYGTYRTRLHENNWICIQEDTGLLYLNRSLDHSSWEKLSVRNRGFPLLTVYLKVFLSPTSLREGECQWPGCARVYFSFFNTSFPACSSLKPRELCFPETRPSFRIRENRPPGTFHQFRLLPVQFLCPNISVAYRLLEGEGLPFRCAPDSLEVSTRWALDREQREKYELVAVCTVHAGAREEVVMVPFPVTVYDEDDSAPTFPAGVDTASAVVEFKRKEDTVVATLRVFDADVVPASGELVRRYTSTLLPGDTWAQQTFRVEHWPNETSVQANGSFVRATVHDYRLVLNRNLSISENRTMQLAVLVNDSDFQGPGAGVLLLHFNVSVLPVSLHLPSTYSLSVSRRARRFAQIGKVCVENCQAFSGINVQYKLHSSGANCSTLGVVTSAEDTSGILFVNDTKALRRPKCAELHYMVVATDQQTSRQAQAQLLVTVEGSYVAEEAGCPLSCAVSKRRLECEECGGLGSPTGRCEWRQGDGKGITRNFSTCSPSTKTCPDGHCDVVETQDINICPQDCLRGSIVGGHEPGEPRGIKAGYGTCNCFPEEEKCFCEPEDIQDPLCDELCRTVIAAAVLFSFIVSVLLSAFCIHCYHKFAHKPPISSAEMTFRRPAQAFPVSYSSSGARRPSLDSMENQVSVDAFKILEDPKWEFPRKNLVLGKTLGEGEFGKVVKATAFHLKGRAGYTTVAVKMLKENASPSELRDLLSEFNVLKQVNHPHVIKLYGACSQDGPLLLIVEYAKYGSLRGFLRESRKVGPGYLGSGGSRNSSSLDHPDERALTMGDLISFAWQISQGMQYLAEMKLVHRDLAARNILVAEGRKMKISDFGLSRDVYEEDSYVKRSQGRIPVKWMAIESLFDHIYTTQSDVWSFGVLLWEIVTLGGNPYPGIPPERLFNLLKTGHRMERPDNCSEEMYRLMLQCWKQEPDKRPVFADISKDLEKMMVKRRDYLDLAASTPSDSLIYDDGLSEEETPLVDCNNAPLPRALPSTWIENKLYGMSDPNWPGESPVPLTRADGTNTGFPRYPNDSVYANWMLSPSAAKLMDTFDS

For `Fc1ccc(-c2cnc3nnc(C(F)(F)c4ccc5ncccc5c4)n3n2)cc1`, the IC50 (NCI-H358) was > 10 µM, the inhibition [1] was 26.8% and the Ratio IC50 [2] was > 10000. The “Ratio IC50” value [3] was 10000, the Ratio IC50 [4] was > 10000 and the “Ratio IC50” value [5] was 10000. For the same compound, the inhibition in vivo at 12.5 mg/kg [6] was 75.6%, the “Ratio IC50” value [7] was 10000 and the IC50 (NCI-H1299) was > 10 µM. The inhibition [8] was 12.8%, the TGI (MKN-45) was “Dose-dependent effect” and the “Ratio IC50” value [9] was 10000. The “Ratio IC50” value [10] was 10000, the inhibition [11] was 29.9% and the inhibition in vivo at 25 mg/kg [12] was 96.5%. The IC50 (NCI-H596) was > 10 µM, the “Ratio IC50” value [13] was 10000 and the “Ratio IC50” value [14] was 10000. The “Ratio IC50” value [15] was 10000, the “Ratio IC50” value [16] was 10000 and the IC50 (NCI-H292) was > 10 µM. The inhibition [17] was 33.9%, the Ratio IC50 [18] was > 10000 and the inhibition [19] was “Active”. For the same compound, the Ratio IC50 [20] was > 10000 and the inhibition [21] was “Dose-dependent effect”.

Source: ChEMBL document CHEMBL3797175, “Discovery of 6-(difluoro(6-(4-fluorophenyl)-[1,2,4]triazolo[4,3-b][1,2,4]triazin-3-yl)methyl)quinoline as a highly potent and selective c-Met inhibitor” (Eur J Med Chem, 2016)
